These results are taken from ChEMBL document CHEMBL4411317 (Bioorg Med Chem, 2019).

In one data set the target is Dipeptidyl peptidase 9 (Homo sapiens, UniProt Q86TI2). Put plainly: Inhibition of recombinant full-length human N-terminal GST-tagged DPP9 expressed in Sf9 insect cells using Gly-Pro-AMC as substrate measured at 60 secs interval for 20 mins by fluorescence assay.
The target of a further data set is Dipeptidyl peptidase 8 (Homo sapiens, UniProt Q6V1X1). Put plainly: Inhibition of recombinant full-length human N-terminal GST-tagged DPP8 expressed in Sf9 insect cells using Gly-Pro-AMC as substrate measured at 60 secs interval for 20 mins by fluorescence assay.
Sequence of Dipeptidyl peptidase 8 (Q6V1X1 whole entry): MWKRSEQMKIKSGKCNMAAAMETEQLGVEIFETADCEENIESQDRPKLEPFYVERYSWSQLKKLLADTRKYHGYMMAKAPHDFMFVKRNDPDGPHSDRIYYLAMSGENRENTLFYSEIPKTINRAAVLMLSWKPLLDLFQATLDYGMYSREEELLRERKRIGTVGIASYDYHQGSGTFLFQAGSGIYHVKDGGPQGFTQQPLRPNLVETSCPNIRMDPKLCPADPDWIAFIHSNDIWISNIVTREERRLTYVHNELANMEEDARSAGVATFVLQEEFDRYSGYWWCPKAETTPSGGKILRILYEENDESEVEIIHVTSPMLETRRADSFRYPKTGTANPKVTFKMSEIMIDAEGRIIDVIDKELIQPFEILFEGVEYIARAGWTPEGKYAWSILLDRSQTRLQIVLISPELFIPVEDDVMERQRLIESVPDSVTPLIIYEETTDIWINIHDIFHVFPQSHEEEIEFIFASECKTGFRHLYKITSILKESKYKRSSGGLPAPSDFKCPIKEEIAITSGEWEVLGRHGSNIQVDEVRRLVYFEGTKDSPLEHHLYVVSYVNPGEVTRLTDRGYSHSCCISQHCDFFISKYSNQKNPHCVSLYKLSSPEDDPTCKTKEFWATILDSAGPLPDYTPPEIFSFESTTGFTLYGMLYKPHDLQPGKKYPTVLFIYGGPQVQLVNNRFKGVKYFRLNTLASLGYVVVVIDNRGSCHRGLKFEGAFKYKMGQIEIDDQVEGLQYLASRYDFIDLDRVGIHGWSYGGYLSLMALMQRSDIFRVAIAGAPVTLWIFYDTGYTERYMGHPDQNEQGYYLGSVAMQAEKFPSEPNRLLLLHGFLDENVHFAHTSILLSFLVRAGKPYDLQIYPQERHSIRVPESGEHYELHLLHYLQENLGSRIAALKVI
Data set [1] is described as follows: Cytotoxicity against human LO2 cells assessed as cell viability at 50 uM after 48 hrs by MTT assay relative to control. The class given is cell-based, L02. Conditions: read-out: Activity. In a few lines:
(§1)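 Hepatic LO2 cells grown in DMEM with 10% FBS and antibiotics at 37 °C, 5% CO2; log-phase cells seeded at 1 × 10^4 per well and exposed to compounds for 48 h. MTT (5 mg/mL stock in PBS) added 4 h before end; formazan dissolved in DMSO, absorbance read at 490 nm.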

Data set [2] in a line: Retention time of the compound in water at 1 uM by LC/MS/MS method. The class given is physicochemical. Conditions: buffer.
Data set [3] is described as follows: Drug metabolism in rat plasma assessed as (R)-2-((4-(3-Aminopiperidin-1-yl)-3-(but-2-yn-1-yl)-2,6-dioxo-3,6-dihydropyrimidin-1(2H)-yl)methyl)-6-fluorobenzoic acid hydrochloride formation at 1 uM after 30 mins by LC/MS/MS method. Format: ADME, cell-free. The settings on record: 0.5 h. In a few lines: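 Ester prodrug incubated with rat plasma at 37 °C for 0 and 30 min; ester and formed acid quantified by LC/MS/MS.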

A short description of data set [4]: Retention time of the compound in rat plasma at 1 uM by LC/MS/MS method. The class given is ADME, cell-free.
The next data set relates to Mus musculus. Put plainly: Hypoglycemic activity in po dosed Kunming mouse assessed as decrease in blood glucose AUC (0 to 120 mins) administered as single dose treated for 30 mins prior to glucose load by OGTT. The class given is functional, organism-based. Put shortly: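 Male Kunming mice (20±2 g) fasted overnight (12 h), randomized (n = 8), given a single oral dose suspended in water vehicle; oral glucose 3 g/kg 30 min later. Blood sampled at -30, 0, 15, 30, 60 and 120 min; glucose AUC0–120 min versus vehicle, mean ± SEM, one-way ANOVA with Dunnett's test.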

A short description of data set [5]: Cytotoxicity against human LO2 cells assessed as cell viability at 100 uM after 48 hrs by MTT assay relative to control. Format: cell-based, L02. Conditions: read-out: Activity. Put shortly:
as §1

A short description of data set [6]: Retention time of the compound in rat plasma by LC/MS/MS method. The class given is ADME, cell-free.
Data set [7] in a line: Cytotoxicity against human LO2 cells assessed as cell viability at 20 uM after 48 hrs by MTT assay relative to control. The class given is cell-based, L02. The settings on record: read-out: Activity. Put shortly:
as §1
(In general: Tetrazolium dyes change colour on reduction, which living cells bring about.)

Sequence of Dipeptidyl peptidase 9 (Q86TI2 whole entry): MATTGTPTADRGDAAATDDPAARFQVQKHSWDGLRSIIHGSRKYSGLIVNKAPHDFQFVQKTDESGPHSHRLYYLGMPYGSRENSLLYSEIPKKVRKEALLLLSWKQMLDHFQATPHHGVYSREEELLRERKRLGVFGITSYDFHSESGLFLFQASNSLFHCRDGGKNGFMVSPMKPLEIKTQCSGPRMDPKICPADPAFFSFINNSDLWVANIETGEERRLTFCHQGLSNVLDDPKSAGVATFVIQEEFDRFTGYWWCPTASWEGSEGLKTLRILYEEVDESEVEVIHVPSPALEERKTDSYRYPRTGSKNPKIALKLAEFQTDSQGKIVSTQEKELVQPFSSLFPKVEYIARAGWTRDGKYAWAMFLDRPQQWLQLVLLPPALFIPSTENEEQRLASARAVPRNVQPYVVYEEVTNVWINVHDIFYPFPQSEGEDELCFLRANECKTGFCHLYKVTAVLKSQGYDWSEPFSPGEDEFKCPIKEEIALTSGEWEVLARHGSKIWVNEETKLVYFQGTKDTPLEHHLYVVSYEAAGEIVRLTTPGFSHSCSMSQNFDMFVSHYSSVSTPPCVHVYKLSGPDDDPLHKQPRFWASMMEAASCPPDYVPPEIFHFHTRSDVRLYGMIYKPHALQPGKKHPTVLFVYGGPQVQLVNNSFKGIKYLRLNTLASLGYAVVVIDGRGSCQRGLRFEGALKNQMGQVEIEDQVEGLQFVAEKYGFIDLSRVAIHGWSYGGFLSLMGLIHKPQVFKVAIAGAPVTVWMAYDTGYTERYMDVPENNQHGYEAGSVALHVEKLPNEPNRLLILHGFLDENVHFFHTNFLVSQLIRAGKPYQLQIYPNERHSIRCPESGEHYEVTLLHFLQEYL

As to `CC#CCn1c(N2CCC[C@@H](N)C2)cc(=O)n(Cc2ccc(Br)cc2C(=O)O)c1=O`, the IC50 at Dipeptidyl peptidase 9 and at Dipeptidyl peptidase 8 was more than 100 µM in each case.
For the compound `CC#CCn1c(N2CCC[C@@H](N)C2)cc(=O)n(Cc2cccc(F)c2C(=O)OC)c1=O`, the IC50 at Dipeptidyl peptidase 9 and at Dipeptidyl peptidase 8 was more than 100 µM throughout. Moreover, the viability at 48 h, 50 µM in data set [1] amounted to 90%. Moreover, the Retention_time in [2] and in [4] was 5.41 min each time. For the same compound, the Drug metabolism entry in data set [3] was “Metabolite_Detected”. The Activity entry with Mus musculus is “Dose-dependent effect”. In [5], the viability at 48 h, 100 µM turned out to be 70%.
`CC#CCn1c(N2CCC[C@@H](N)C2)cc(=O)n(Cc2ccc(F)cc2C(=O)O)c1=O`: the IC50 at Dipeptidyl peptidase 9 and at Dipeptidyl peptidase 8 was more than 100 µM each time.
With `CC#CCn1c(N2CCC[C@@H](N)C2)cc(=O)n(Cc2cc(OC)ccc2C(=O)O)c1=O`, the IC50 on Dipeptidyl peptidase 9 and on Dipeptidyl peptidase 8 was more than 100 µM throughout.
In the case of `CC#CCn1c(N2CCC[C@@H](N)C2)cc(=O)n(Cc2cc(C#N)ccc2C(=O)O)c1=O`, the IC50 on Dipeptidyl peptidase 9 and on Dipeptidyl peptidase 8 was more than 100 µM throughout.
For the compound `CC#CCn1c(N2CCC[C@@H](N)C2)cc(=O)n(Cc2ccccc2C(=O)O)c1=O`, the IC50 at Dipeptidyl peptidase 9 and on Dipeptidyl peptidase 8 was more than 100 µM each time.
`CC#CCn1c(N2CCC[C@@H](N)C2)cc(=O)n(Cc2cccc(F)c2C(=O)O)c1=O`: the viability at 48 h, 50 µM in [1] turned out to be 90%. Moreover, the Retention_time was found to be 2.03 min in data set [2] and 2 min in [6]. Besides, the viability at 48 h, 100 µM in data set [5] came out at 70%.
As to `COc1cccc2c1C(=O)c1c(O)c3c(c(O)c1C2=O)C[C@@](O)(C(=O)CO)C[C@@H]3O[C@H]1C[C@H](N)[C@H](O)[C@H](C)O1` [DOXORUBICIN], the viability at 48 h, 20 µM in [7] stood at 11%.
For the compound `CC#CCn1c(N2CCC[C@@H](N)C2)cc(=O)n(Cc2cc(Br)ccc2C(=O)O)c1=O`, the IC50 on Dipeptidyl peptidase 9 and on Dipeptidyl peptidase 8 was more than 100 µM each time. For the same compound, in data set [1], the viability at 48 h, 50 µM came to 90%. For the same compound, the viability at 48 h, 100 µM in data set [5] came out at 70%.
`CC#CCn1c(N2CCC[C@@H](N)C2)cc(=O)n(Cc2cc(Br)ccc2C(=O)OC)c1=O`: the IC50 on Dipeptidyl peptidase 9 and at Dipeptidyl peptidase 8 was more than 100 µM each time. In [5], the viability at 48 h, 100 µM amounted to 14%.
Regarding `CC#CCn1c(N2CCC[C@@H](N)C2)cc(=O)n(Cc2ccc(Cl)cc2C(=O)O)c1=O`, the IC50 at Dipeptidyl peptidase 9 and at Dipeptidyl peptidase 8 was more than 100 µM each time.

The term IC50 denotes the midpoint of a concentration-inhibition curve.
